In assay [1] the test system is Tobacco mosaic virus. Briefly: Inhibition of Tobacco mosaic virus (TMV) infection in Nicotiana glutinosa at 200 ug/ml after 3 to 4 days by half-leaf method. The format is functional. The method, boiled down:
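Curative half-leaf test on N. glutinosa. Leaves were mechanically inoculated with purified TMV U1 (30 μg/mL). After 2 h, compound (DMSO stock in water) was applied to the left half and DMSO to the right half. Lesions were counted after 3–4 days. Values are mean ± SD, n = 3.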

Assay [2] has as its system Tobacco mosaic virus. Briefly: Inhibition of Tobacco mosaic virus (TMV) infection in Nicotiana tabacum cv. K326 at 30 ug/ml by DAS-ELISA method. The format is functional. The method, boiled down: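 Leaf-disk test in N. tabacum cv. K326. Leaves were inoculated with TMV (30 μg/mL), and 1 cm disks were cut after 72 h. Disks were floated on compound, DMSO (negative) or mock solutions at 28 °C for 48 h. Virus in disks was measured by DAS-ELISA at OD405 against a TMV standard curve (0.23–3.75 μg/mL). Inhibition = (1 − treated/negative-control TMV) × 100%.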

Assay [3] deals with Tobacco mosaic virus. Briefly: Inhibition of Tobacco mosaic virus (TMV) infection in Nicotiana glutinosa assessed as infection inhibition rate at 30 ug/ml after 3 to 4 days by half-leaf method. The format is functional. The method, boiled down:
(§1)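 Half-leaf protective assay on Nicotiana glutinosa local-lesion host at the 4–5 leaf stage. TMV U1, purified and diluted to 30 μg/mL in 0.01 M PBS, was mixed with compound solution (DMSO stock diluted in water) for 30 min. The mix was rubbed onto the left leaf half, with virus plus DMSO on the right half. Local lesions were counted 3–4 days later; three repetitions.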

Assay [4] concerns Tobacco mosaic virus. Briefly: Inhibition of Tobacco mosaic virus (TMV) infection in Nicotiana glutinosa assessed as infection inhibition rate at 20 ug/ml after 3 to 4 days by half-leaf method. In kind it is functional. The method, boiled down:
as §1

In assay [5] the test system is Tobacco mosaic virus. Briefly: Inhibition of Tobacco mosaic virus (TMV) infection in Nicotiana glutinosa assessed as infection inhibition rate at 15 ug/ml after 3 to 4 days by half-leaf method. In kind it is functional. The method, boiled down: as §1
Assay [6] deals with Tobacco mosaic virus. Briefly: Inhibition of Tobacco mosaic virus (TMV) infection in Nicotiana glutinosa assessed as infection inhibition rate at 10 ug/ml after 3 to 4 days by half-leaf method. The format is functional. The method, boiled down:
as §1

The test system of assay [7] is Tobacco mosaic virus. In words: Inhibition of Tobacco mosaic virus (TMV) infection in Nicotiana glutinosa assessed as infection inhibition rate at 5 ug/ml after 3 to 4 days by half-leaf method. The format is functional. An outline of the steps: as §1
Assay [8] has as its system Tobacco mosaic virus. Briefly: Inhibition of Tobacco mosaic virus (TMV) infection in Nicotiana glutinosa after 3 to 4 days by half-leaf method. The format is functional, organism-based. The method, boiled down:
as §1

Assay [9] concerns Tobacco mosaic virus. In words: Inhibition of Tobacco mosaic virus (TMV) infection in Nicotiana glutinosa assessed as infection inhibition rate at 25 ug/ml after 3 to 4 days by half-leaf method. The format is functional. The method, boiled down: as §1

Values after ≈ are worked out from the molar mass of the structure shown.

`C=C1[C@@H]([C@@]2(C)C=CC(=O)O[C@](C)(COC(C)=O)[C@@H]2CC(=O)OC)[C@@H](OC=O)[C@H](OC(=O)[C@H](O)[C@H](C)CC)[C@@]2(C)[C@@H](c3ccoc3)C[C@H]3O[C@]132` [MOMBASOL] showed an inhibition at 200 µg/mL in assay [1] of 27.7%. Besides, the inhibition at 30 µg/mL in [2] worked out at 39.3%; in [3] it was 25.9%.

With `C=C1[C@@H]([C@@]2(C)C=CC(=O)OC(C)(C)[C@@H]2CC(=O)OC)[C@@H](OC(C)=O)[C@H](OC(C)=O)[C@@]2(C)[C@@H](c3ccoc3)C[C@H]3O[C@]132` [NYMANIA], the inhibition at 20 µg/mL in assay [4] came out at 40.2%. In addition, the inhibition at 15 µg/mL in assay [5] came to 29.8%. Besides, the inhibition at 10 µg/mL in [6] is 19.6%. The inhibition at 5 µg/mL in assay [7] amounted to 8.3%. For the same molecule, the IC50 in assay [8] was 22.3 µg/mL (≈ 39.1 µM). This molecule displayed an inhibition at 200 µg/mL in assay [1] of 39.2%. For the same molecule, the inhibition at 30 µg/mL in [2] was 55.4%; in assay [3], 58%. Besides, the inhibition at 25 µg/mL in [9] turned out to be 49.8%.

For `CNCC(=O)N[C@@H](CO)C(=O)N[C@H]1[C@H](O)[C@@H](O)[C@H](n2ccc(N)nc2=O)O[C@@H]1C(N)=O` [NINGNANMYCIN], the inhibition at 20 µg/mL in assay [4] came out at 32.1%. Besides, in assay [5], the inhibition at 15 µg/mL came out at 30.3%. The inhibition at 10 µg/mL in assay [6] came out at 25%. In addition, the half-maximal inhibitory concentration (IC50) in [8] stood at 52.1 µg/mL (≈ 117 µM). Further, 200 µg/mL produced 42.1% inhibition in [1]. The inhibition at 30 µg/mL in assay [2] worked out at 56.5%; in assay [3], 42.6%. In addition, in [9], the inhibition at 25 µg/mL was 38.3%.

As for `CC(=O)O[C@H]1C[C@@H](OC(C)=O)[C@@]2(C)CO[C@H]3[C@@H](O)[C@@]4(C)C5=CC[C@@H](c6ccoc6)[C@]5(C)CC[C@@H]4[C@]1(C)[C@@H]32` [DIACETYLVILASININ], at 200 µg/mL the inhibition in [1] was 17.2%. Also, in [3], the inhibition at 30 µg/mL is 14.6%.

As for `C/C=C(\C)C(=O)O[C@H]1C[C@@H](OC(C)=O)[C@@]2(C)CO[C@H]3[C@@H](O)[C@@]4(C)C5=C[C@@H](O)[C@@H](c6ccoc6)[C@]5(C)[C@@H](OC)C[C@@H]4[C@]1(C)[C@@H]32` [MUNRONOID N], in assay [4], the inhibition at 20 µg/mL was 37.9%. Moreover, the inhibition at 15 µg/mL in assay [5] was found to be 26.4%. Besides, in assay [6], the inhibition at 10 µg/mL was found to be 16.5%. Further, the inhibition at 5 µg/mL in assay [7] amounted to 8.3%. The concentration for half-maximal inhibition (IC50) in [8] is 27.9 µg/mL (≈ 46.6 µM). In [1], this molecule showed an inhibition at 200 µg/mL of 24.5%. Further, the inhibition at 30 µg/mL in assay [2] is 30.2%; in assay [3] it was 52%. Besides, the inhibition at 25 µg/mL in assay [9] came to 44.6%.

As for `CC(=O)O[C@H]1C[C@H]2[C@](C)(C3=CC[C@@H](c4ccoc4)[C@@]31C)[C@H](OC(=O)C=C(C)C)C[C@H]1C(C)(C)OC(=O)C[C@H](OC(C)=O)[C@@]12C` [MUNRONOID M], the inhibition at 20 µg/mL in [4] was 33.5%. Besides, the inhibition at 15 µg/mL in assay [5] amounted to 22.6%. Also, in assay [6], the inhibition at 10 µg/mL was 11.5%. The molecule further came in with an IC50 in assay [8] of 37 µg/mL (≈ 60.6 µM). In addition, in assay [1], the inhibition at 200 µg/mL is 29.3%. The inhibition at 30 µg/mL in [2] was determined as 45.7%; in assay [3] it was 45.4%. In addition, the inhibition at 25 µg/mL in assay [9] amounted to 42.9%.

Take `CC(=O)O[C@H]1C[C@H]2[C@](C)(C3=CC[C@@H](c4ccoc4)[C@@]31C)[C@H](OC(C)=O)C[C@H]1C(C)(C)OC(=O)C[C@H](OC(C)=O)[C@@]12C` [MUNRONOID L]: in assay [4], the inhibition at 20 µg/mL is 35.8%. Moreover, the inhibition at 15 µg/mL in assay [5] was 25.7%. Besides, in assay [6], the inhibition at 10 µg/mL is 15.3%. Also, the inhibition at 5 µg/mL in assay [7] turned out to be 4.4%. The molecule also yielded an IC50 in assay [8] of 34.6 µg/mL (≈ 60.6 µM). Moreover, the inhibition at 200 µg/mL in assay [1] was determined as 34.6%. Besides, the values for the inhibition at 30 µg/mL in assay [2] and in assay [3] were 54.4% and 47.7%, respectively. For the same molecule, the inhibition at 25 µg/mL in assay [9] was 43.9%.

For the molecule `CCC(C)C(O)C(=O)O[C@H]1C[C@H]2[C@](C)(C3=CC[C@@H](c4ccoc4)[C@@]31C)[C@H](OC(C)=O)C[C@H]1C(C)(C)OC(=O)C[C@H](OC(C)=O)[C@@]12C` (stereo partly specified) [MUNRONOID K], in [4], the inhibition at 20 µg/mL was 38.7%. Also, the inhibition at 15 µg/mL in [5] was determined as 28.6%. The inhibition at 10 µg/mL in assay [6] was determined as 18.7%. The inhibition at 5 µg/mL in assay [7] worked out at 6.5%. It took 28.3 µg/mL (≈ 44 µM) to reach half-maximal inhibition in [8] (IC50). In assay [1], this molecule returned an inhibition at 200 µg/mL of 55.6%. Also, the inhibition at 30 µg/mL in assay [2] is 67.2%; in assay [3], 51.9%. Further, the inhibition at 25 µg/mL in assay [9] came out at 45.7%.

With `C=C1[C@@H]([C@@]2(C)C=CC(=O)OC(C)(C)[C@@H]2CC(=O)OC)[C@@H](OC(C)=O)[C@H](OC(C)=O)[C@@]2(C)[C@H](C3=CC(=O)OC3)C[C@H]3O[C@]132` [MUNRONOID O], the inhibition at 20 µg/mL in [4] turned out to be 42.8%. Moreover, in [5], the inhibition at 15 µg/mL came to 33.4%. Further, the inhibition at 10 µg/mL in assay [6] was determined as 24.6%. Further, the inhibition at 5 µg/mL in assay [7] turned out to be 11.2%. Further, the IC50 in [8] was found to be 22.2 µg/mL (≈ 37.8 µM). In assay [1], at 200 µg/mL the inhibition was 50.2%. The inhibition at 30 µg/mL in assay [2] and in [3] was 64.2% throughout. In assay [9], the inhibition at 25 µg/mL is 51.4%.
